The target in series [1] is T1, Atrial natriuretic peptide receptor 3 (Homo sapiens, UniProt P17342).
T1 sequence (P17342 whole entry): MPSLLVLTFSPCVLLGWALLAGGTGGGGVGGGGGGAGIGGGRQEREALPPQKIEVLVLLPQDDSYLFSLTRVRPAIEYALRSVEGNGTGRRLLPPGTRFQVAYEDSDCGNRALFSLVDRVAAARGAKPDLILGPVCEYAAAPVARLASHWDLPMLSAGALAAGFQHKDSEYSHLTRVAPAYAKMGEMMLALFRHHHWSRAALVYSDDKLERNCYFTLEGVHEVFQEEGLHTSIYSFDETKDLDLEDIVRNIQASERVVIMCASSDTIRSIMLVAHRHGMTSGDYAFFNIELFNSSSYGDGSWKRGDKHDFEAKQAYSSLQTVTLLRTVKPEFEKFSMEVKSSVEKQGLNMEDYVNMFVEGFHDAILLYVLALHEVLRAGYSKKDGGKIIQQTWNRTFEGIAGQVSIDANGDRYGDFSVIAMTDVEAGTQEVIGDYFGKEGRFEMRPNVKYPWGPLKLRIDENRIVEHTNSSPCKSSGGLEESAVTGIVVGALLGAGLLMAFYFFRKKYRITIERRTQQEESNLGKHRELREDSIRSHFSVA
In words: Binding affinity to CM5 sensor chip immobilized human NPR-C (27 to 541 residues) assessed as dissociation constant by surface plasmon resonance analysis.

Series [2] has as its target Cytochrome P450 2C9 (Homo sapiens, UniProt P11712). In words: Inhibition of CYP2C9 in human liver microsomes using diclofenac as substrate preincubated for 10 mins followed by NADPH addition and measured after 10 mins by LC/MS/MS analysis. For orientation: Liver microsomes are vesicles of endoplasmic reticulum, rich in cytochrome P450 enzymes.
Series [3] in a line: Solubility of compound in PBS at 10 mM after 3 hrs by UV analysis. The note with it: buffer, 10000 µM.
Series [4] has as its target T2, Cytochrome P450 3A4 (Homo sapiens, UniProt P08684). In words: Inhibition of CYP3A4 in human liver microsomes using midazolam as a substrate preincubated for 10 mins followed by NADPH addition and measured after 20 mins by LC/MS/MS analysis.
Series [5] is described as follows: Protein binding in human plasma by equilibrium dialysis assay. (In equilibrium dialysis free small molecules cross a membrane that holds back macromolecules.)
The conditions of series [6]: rat, hepatocytes, 20 min, 1 µM.
In series [7] the target is T3, Cytochrome P450 1A2 (Homo sapiens, UniProt P05177).
T3 sequence (P05177 whole entry): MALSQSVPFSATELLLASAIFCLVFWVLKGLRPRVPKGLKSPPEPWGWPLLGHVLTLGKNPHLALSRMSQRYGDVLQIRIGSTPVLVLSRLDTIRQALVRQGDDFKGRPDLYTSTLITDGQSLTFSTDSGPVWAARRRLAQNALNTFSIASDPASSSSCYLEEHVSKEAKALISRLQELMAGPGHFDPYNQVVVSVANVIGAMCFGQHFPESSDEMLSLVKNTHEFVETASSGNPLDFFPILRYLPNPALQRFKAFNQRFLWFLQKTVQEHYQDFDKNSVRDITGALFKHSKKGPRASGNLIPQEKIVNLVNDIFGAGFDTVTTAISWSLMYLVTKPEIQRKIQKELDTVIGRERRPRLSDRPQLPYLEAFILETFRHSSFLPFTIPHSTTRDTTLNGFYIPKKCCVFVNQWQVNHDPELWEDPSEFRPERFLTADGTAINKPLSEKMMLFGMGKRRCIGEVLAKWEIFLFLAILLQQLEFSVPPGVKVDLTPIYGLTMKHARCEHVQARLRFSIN
In words: Inhibition of CYP1A2 in human liver microsomes using phenacetin as substrate preincubated for 10 mins followed by NADPH addition and measured after 10 mins by LC/MS/MS analysis.

Series [8] in a line: Stability in Sprague-Dawley rat hepatocytes assessed as clearance per […] at 1 uM after 20 mins by LC-MS/MS analysis. Format: ADME, cell-based, Hepatocyte.
The target in series [9] is Cytochrome P450 2C19 (Homo sapiens, UniProt P33261). In words: Inhibition of CYP2C19 in human liver microsomes using S-mephenytoin as substrate preincubated for 10 mins followed by NADPH addition and measured after 20 mins by LC/MS/MS analysis.
The target in series [10] is T4, Atrial natriuretic peptide receptor 3 (Rattus norvegicus, UniProt P41740).
T4 sequence (P41740 whole entry): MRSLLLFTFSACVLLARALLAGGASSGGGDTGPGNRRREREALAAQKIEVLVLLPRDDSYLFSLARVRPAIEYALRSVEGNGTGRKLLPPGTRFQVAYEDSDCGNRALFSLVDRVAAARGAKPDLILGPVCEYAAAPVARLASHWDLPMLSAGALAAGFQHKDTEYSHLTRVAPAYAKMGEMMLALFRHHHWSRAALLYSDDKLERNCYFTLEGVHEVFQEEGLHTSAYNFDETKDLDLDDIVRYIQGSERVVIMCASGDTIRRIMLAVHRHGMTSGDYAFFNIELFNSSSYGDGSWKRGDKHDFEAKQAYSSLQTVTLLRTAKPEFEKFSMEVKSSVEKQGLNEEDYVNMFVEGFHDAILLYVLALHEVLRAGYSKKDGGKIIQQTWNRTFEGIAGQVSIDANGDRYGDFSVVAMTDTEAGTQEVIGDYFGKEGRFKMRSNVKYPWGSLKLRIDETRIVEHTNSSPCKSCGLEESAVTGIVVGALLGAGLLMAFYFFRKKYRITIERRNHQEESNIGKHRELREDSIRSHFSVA
In words: Agonist activity at NPRC in rat small mesenteric arteries assessed as vasorelaxation by Organ bath assay. Format: tissue-based, Artery.

Series [11] has as its target T5, Cytochrome P450 2C8 (Homo sapiens, UniProt P10632).
T5 sequence (P10632 whole entry): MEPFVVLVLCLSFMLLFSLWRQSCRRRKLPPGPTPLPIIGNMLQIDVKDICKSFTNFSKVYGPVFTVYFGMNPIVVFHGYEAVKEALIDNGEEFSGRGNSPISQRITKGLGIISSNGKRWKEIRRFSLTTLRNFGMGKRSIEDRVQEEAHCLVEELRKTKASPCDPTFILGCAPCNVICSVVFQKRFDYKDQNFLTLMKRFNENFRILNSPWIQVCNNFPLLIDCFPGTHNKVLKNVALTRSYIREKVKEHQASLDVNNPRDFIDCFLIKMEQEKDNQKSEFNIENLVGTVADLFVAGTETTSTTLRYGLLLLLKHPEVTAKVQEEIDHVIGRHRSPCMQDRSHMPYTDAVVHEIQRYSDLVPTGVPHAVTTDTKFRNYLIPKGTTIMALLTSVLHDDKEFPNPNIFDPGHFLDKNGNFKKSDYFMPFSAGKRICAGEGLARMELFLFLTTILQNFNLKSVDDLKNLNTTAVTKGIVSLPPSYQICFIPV
In words: Inhibition of CYP2C8 in human liver microsomes using amodiaquine as a substrate preincubated for 10 mins followed by NADPH addition and measured after 10 mins by LC/MS/MS analysis.

A short description of series [12]: Stability of compound in pooled human plasma assessed as half life measured upto 120 mins by LC/MS/MS analysis. To be noted: 2 h.
The nature of series [13]: Permeability of the compound in PBS at pH 7.4 incubated for 5 hrs by LC/MS based PAMPA assay. The note with it: pH 7.4, 5 h. On the technique in general: In PAMPA a lipid-coated filter parts donor from acceptor wells.
For series [14], the target named is T2, Cytochrome P450 3A4. In words: Inhibition of CYP3A4 in human liver microsomes using testosterone as a substrate preincubated for 10 mins followed by NADPH addition and measured after 10 mins by LC/MS/MS analysis.
Series [15] deals with T4, Atrial natriuretic peptide receptor 3. In words: Agonist activity at NPRC in rat aorta assessed as vasorelaxation by Organ bath assay. Format: tissue-based.
Series [16] deals with T6, Atrial natriuretic peptide receptor 2 (Homo sapiens) (UniProt P20594).
T6 sequence (whole entry): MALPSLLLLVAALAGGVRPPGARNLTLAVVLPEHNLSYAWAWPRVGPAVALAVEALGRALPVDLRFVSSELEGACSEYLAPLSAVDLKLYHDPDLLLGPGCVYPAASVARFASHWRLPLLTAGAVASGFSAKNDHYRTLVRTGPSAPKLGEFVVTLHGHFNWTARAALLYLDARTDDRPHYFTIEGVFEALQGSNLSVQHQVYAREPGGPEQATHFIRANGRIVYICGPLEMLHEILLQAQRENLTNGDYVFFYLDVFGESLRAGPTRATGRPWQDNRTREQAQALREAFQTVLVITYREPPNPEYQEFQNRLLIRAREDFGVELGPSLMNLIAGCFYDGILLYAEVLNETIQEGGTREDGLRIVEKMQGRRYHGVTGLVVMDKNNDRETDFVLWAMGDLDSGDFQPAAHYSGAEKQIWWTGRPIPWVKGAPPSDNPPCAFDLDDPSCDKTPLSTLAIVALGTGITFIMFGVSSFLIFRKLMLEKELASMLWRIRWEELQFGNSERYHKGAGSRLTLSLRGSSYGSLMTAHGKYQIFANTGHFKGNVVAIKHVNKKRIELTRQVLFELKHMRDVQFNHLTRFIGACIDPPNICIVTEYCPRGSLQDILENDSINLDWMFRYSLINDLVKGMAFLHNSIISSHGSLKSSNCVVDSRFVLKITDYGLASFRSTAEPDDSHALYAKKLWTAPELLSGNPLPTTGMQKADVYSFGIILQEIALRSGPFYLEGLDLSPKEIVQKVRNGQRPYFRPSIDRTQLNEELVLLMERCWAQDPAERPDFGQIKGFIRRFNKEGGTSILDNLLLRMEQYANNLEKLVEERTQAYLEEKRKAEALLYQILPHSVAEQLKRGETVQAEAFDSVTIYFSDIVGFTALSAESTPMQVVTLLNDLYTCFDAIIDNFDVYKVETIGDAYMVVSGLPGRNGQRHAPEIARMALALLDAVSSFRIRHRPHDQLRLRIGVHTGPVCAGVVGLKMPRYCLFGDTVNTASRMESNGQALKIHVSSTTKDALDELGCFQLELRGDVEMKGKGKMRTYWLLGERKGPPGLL
In words: Agonist activity at NPRB in human HeLa cells assessed as increased cGMP formation at 1 uM incubated for 30 mins in presence of IBMX by ELISA. The note with it: filed as agonist. Type of series: cell-based. The procedure, abridged:
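HeLa cells grown in high-glucose DMEM with 10% heat-inactivated bovine serum, penicillin and streptomycin at 5% CO2. Medium was changed on the assay day, then cells equilibrated 4 h. ANP, CNP and cANF4–23 (1 μM) or test compounds (10 μM) were added with IBMX (1 mM) for 30 min. Lysis used 1% Triton-X/0.1 M HCl. Supernatant cGMP was read by ELISA and normalized to BCA protein; points are independent biological replicates.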

Calls of active or inactive are those of the source. The rule behind the calls is not given here.

The values that follow come from ChEMBL document CHEMBL5154815, “A Series of Substituted Bis-Aminotriazines Are Activators of the Natriuretic Peptide Receptor C” (J Med Chem, 2022).

T2 sequence (P08684 whole entry): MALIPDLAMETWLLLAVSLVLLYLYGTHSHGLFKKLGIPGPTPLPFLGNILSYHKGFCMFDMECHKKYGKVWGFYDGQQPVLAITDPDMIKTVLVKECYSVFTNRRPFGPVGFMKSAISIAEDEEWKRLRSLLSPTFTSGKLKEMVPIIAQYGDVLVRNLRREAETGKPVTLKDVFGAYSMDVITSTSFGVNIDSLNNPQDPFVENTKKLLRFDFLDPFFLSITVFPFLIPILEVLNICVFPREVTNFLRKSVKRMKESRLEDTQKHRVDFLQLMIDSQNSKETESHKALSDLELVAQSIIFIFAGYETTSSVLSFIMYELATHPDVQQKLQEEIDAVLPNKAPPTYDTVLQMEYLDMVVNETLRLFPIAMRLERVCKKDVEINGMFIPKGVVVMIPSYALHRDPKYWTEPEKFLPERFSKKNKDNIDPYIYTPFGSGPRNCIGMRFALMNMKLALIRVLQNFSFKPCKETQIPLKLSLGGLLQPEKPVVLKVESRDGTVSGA
Chain of Cytochrome P450 2C19 (P33261 whole entry): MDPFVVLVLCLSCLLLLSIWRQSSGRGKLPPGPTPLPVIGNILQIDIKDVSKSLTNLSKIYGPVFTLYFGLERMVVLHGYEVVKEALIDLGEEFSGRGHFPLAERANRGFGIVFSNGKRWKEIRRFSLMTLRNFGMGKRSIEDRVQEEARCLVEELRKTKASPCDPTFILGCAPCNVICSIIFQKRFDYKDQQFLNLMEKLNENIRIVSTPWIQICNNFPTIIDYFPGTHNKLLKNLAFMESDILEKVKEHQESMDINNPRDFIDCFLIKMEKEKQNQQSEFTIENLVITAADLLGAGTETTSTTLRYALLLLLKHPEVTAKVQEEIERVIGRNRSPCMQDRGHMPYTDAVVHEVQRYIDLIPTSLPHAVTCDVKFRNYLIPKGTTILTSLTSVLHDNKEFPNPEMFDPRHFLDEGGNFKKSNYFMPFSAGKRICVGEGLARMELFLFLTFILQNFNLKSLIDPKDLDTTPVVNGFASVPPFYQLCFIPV
Chain of Cytochrome P450 2C9 (P11712 whole entry): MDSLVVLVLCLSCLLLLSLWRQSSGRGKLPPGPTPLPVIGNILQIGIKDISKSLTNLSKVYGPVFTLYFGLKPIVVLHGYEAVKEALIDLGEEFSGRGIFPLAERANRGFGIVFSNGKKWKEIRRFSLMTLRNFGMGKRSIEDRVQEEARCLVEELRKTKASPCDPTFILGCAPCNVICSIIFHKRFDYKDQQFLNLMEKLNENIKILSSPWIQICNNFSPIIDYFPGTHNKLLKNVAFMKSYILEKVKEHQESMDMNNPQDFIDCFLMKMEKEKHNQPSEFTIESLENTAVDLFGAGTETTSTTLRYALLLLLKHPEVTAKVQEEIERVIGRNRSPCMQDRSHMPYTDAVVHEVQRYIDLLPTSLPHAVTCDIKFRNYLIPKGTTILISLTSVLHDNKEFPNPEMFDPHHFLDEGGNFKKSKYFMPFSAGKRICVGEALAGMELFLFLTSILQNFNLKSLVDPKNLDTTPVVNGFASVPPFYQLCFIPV

Regarding `CC(=O)Nc1ccc(Nc2ncnc(N[C@@H](CC(C)C)C(=O)O)n2)cc1`, the Kd in series [1] stood at 220 µM. For the same compound, the IC50 in series [2], in series [4], in series [7], in [9], in series [11] and in series [14] was more than 50 µM in each case. Moreover, the solubility in series [3] is more than 71.68 mg/mL. The compound further returned a PPB in series [5] of 85.4%. The t1/2 in series [6] was 3.613 h; in series [12], more than 1 h. For the same compound, in series [8], the CLH was less than 6.4 µL/min. Further, the EC50 in series [10] was 22.2 µM; in series [15] it was 6.2 µM. Besides, the Papp in [13] is listed as < 0.001 10^-6 cm/s.

Turning to `CC[C@H](C)[C@@H]1NC(=O)[C@H](CCCNC(=N)N)NC(=O)[C@H](CC(=O)O)NC(=O)[C@H](CCSC)NC(=O)[C@H](CCCNC(=N)N)NC(=O)CNC(=O)CNC(=O)[C@H](Cc2ccccc2)NC(=O)[C@@H](NC(=O)[C@H](CO)NC(=O)[C@H](CO)NC(=O)[C@H](CCCNC(=N)N)NC(=O)[C@H](CCCNC(=N)N)NC(=O)[C@H](CC(C)C)NC(=O)[C@@H](N)CO)CSSC[C@@H](C(=O)N[C@@H](CC(N)=O)C(=O)N[C@@H](CO)C(=O)N[C@@H](Cc2ccccc2)C(=O)N[C@@H](CCCNC(=N)N)C(=O)N[C@@H](Cc2ccc(O)cc2)C(=O)O)NC(=O)CNC(=O)[C@H](CC(C)C)NC(=O)CNC(=O)[C@H](CO)NC(=O)[C@H](CCC(N)=O)NC(=O)[C@H](C)NC(=O)CNC1=O`, in [16], the result was Active.

The Kd is the equilibrium constant for the complex coming apart. What is called IC50 is the concentration that gives 50% inhibition. Higher therefore signals lower potency. As usually defined, the solubility is the concentration that dissolves in the medium under given conditions. One may read the EC50 as the midpoint of the concentration-response curve.
